Assay results gathered from unrelated publications.
MAPK7: Mitogen-activated protein kinase 7 (MAPK7, Homo sapiens, UniProt Q13164)
PDE4D: 3',5'-cyclic-AMP phosphodiesterase 4D (PDE4D, Homo sapiens, UniProt Q08499)
MTNR1B: Melatonin receptor type 1B (MTNR1B, Homo sapiens, UniProt P49286)

SMILES	target	assay	test system	conditions	endpoint	value
Cc1nn(C)cc1-c1nc2c(N3CCN(Cc4ccc(Cl)cc4)CC3)c(Cl)cnc2[nH]1	MAPK7	binding, competition with immobilised ligand		1 µM	remaining binding	100%
NC(=O)c1cccc(-c2cccc(OC(=O)NC3CCCCC3)c2)c1	Liver carboxylesterase 1 (CES1, Homo sapiens, UniProt P23141)	enzyme activity, inhibitor		pH 7.4	kinact/KI	4500 M⁻¹ s⁻¹
CC1(C)[C@@H](O[C@H]2O[C@H](C(=O)O)[C@@H](O)[C@H](O)[C@H]2O[C@@H]2O[C@H](C(=O)O)[C@@H](O)[C@H](O)[C@H]2O)CC[C@]2(C)[C@H]3C(=O)C=C4[C@@H]5C[C@@](C)(C(=O)O)CC[C@]5(C)CC[C@@]4(C)[C@]3(C)CC[C@@H]12	PDE4D	enzyme activity, inhibitor, radiometric		50 µM	inhibition	10.9%
CC[C@H](C)[C@@H]1NC(=O)[C@@H]2CSSC[C@H](NC(=O)[C@@H](NC(=O)CN)[C@@H](C)O)C(=O)N[C@@H](CC(N)=O)C(=O)N[C@@H]([C@@H](C)O)C(=O)N3CCC[C@H]3C(=O)NCC(=O)N[C@H]3CSSC[C@H](NC(=O)[C@H](CCSC)NC(=O)[C@H](CC(C)C)NC(=O)[C@H](CCCNC(=N)N)NC(=O)CNC(=O)CNC(=O)[C@H](CC(=O)O)NC1=O)C(=O)NCC(=O)N[C@@H](CCC(=O)O)C(=O)N[C@@H]([C@@H](C)O)C(=O)N[C@H](C(=O)N[C@H](C(=O)NCC(=O)O)C(C)C)CSSC[C@H](NC(=O)[C@H]([C@@H](C)O)NC3=O)C(=O)N[C@@H](CO)C(=O)N[C@@H](Cc1c[nH]c3ccccc13)C(=O)N1CCC[C@H]1C(=O)N[C@@H](C(C)C)C(=O)N2	Prothrombin (F2, Homo sapiens, UniProt P00734)	binding, SPR			kon	1000 to 10000 M⁻¹ s⁻¹
O=C(O)c1ccccc1O	PDE4D	enzyme activity, inhibitor, radiometric		50 µM	inhibition	3.34%
CCN(CC)CCCC[C@H](NC(=O)[C@H](CC(C)C)NC(=O)[C@H](C)NC(=O)[C@H](Cc1ccccc1)NC(=O)c1ccc(C(C)(C)C)cc1)C(=O)N[C@@H](CO)C(=O)OC	Bromodomain adjacent to zinc finger domain protein 1A (BAZ1A, Homo sapiens, UniProt Q9NRL2)	thermal stability, DSF		25 µM	ΔTm	-1.44 °C
C=C(C)[C@@H]1CC=C2C(=CC[C@]3(C)[C@@H]([C@@H](CCC=C(C)C)C(=O)O)[C@H](O)C[C@@]23C)[C@@]1(C)CCC(=O)O	PDE4D	enzyme activity, inhibitor, radiometric		50 µM	inhibition	51.7%
COc1ccc2cccc(C(CO)CNC(=O)CF)c2c1 (stereo not drawn)	MTNR1B	β-arrestin recruitment, agonist	MT2	90 min	Emax	101%
C[C@@]12C[C@@]3(O)O[C@@H](O1)[C@]1(COC(=O)c4ccccc4)[C@H]3C[C@@]12O[C@@H]1O[C@H](CO)[C@@H](O)[C@H](O)[C@H]1O	PDE4D	enzyme activity, inhibitor, radiometric		50 µM	inhibition	2.88%
COc1ncccc1-c1cnn2ccc(N3CCN(C(=O)OC(C)C)CC3)nc12	MAPK7	binding, competition with immobilised ligand		1 µM	remaining binding	100%
COc1ccc2[nH]cc(CCNC(=O)CI)c2c1	MTNR1B	GTPγS binding, agonist, radiometric		cell membranes	Emax	123%
Nc1ncc(-c2nc(N3CCOCC3)nc(N3CCOCC3)n2)c(C(F)F)n1	PDE4D	enzyme activity, inhibitor		10 µM	remaining activity	75%
